According to ChEMBL document CHEMBL4359914, “Design, synthesis and biological evaluation of stereo- and regioisomers of amino aryl esters as multidrug resistance (MDR) reversers” (Eur J Med Chem, 2019):
Calls of active or inactive are those of the source. The rule behind the calls is not given here.

How the values were obtained:
[1] = biological target: T1, ATP-dependent translocase ABCB1 (Homo sapiens, UniProt P08183); assay: Inhibition of P-gp (unknown origin) expressed in MDCK-MDR1 cells assessed as increase in calcein-AM accumulation incubated for 30 mins by calcein-AM dye based fluorescence assay; format: cell-based
[2] = biological target: T1, ATP-dependent translocase ABCB1; assay: Inhibition of P-gp in human K562/DOX cells assessed as drug level causing 50% increase in nuclear pirarubicin concentration incubated for 30 mins by fluorescence based assay; format: cell-based; details: read-out: I0.5
[3] = biological target: T1, ATP-dependent translocase ABCB1; assay: Inhibition of P-gp in human K562/DOX cells assessed as drug level causing maximum increase in nuclear pirarubicin concentration incubated for 30 mins by fluorescence based assay relative to control; format: cell-based; details: 0.5 h
[4] = biological target: T2, Broad substrate specificity ATP-binding cassette transporter ABCG2 (Homo sapiens, UniProt Q9UNQ0); assay: Inhibition of BCRP (unknown origin) expressed in MDCK cells assessed as increase in Hoechst 33342 accumulation incubated for 30 mins by Hoechst 33342 dye based fluorescence assay; format: cell-based
T2 sequence (Q9UNQ0 whole entry): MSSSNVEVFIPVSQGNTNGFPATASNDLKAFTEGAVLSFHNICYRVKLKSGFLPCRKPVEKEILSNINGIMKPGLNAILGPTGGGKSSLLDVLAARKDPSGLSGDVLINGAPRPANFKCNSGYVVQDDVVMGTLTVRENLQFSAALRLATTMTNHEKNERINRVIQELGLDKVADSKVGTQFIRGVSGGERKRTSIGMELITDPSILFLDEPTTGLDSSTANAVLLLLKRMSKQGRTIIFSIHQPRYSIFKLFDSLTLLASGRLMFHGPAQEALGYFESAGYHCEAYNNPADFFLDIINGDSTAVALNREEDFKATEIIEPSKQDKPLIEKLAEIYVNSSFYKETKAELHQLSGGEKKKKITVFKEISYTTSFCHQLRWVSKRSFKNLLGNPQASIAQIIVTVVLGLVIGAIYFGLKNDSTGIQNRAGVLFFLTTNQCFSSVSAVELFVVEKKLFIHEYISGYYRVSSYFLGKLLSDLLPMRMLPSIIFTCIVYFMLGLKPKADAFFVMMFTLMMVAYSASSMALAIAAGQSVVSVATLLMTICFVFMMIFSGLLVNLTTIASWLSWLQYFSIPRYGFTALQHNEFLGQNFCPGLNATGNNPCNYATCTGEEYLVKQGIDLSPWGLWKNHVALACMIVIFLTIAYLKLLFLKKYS

[5] = biological target: P-gp (MDR1, ABCB1) (Homo sapiens, UniProt P08183); assay: Inhibition of MDR1 (unknown origin) expressed in MDCK-MDR1 cells assessed as decrease in ATP consumption at 10 uM incubated for 2 hrs by ATPlite luminescence assay relative to control; format: cell-based; details: MDCK-MDR1 cells expressing MDR1
[6] = Chemical stability of compound assessed as half life in PBS at 1 uM incubated 120 mins by LC-MS/MS analysis; format: physicochemical
Outline: (§1)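 Analyte added to PBS or human plasma (healthy volunteer, stored at -80 °C) to 1 μM; incubated at 37 °C for 0, 30, 60 and 120 min, triplicate per time point. Internal standard solution added, centrifuged, supernatant dried under nitrogen and redissolved. Analyte quantified by LC-MS/MS in MRM mode; half-life derived from decay rate k.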

[7] = Stability of compound in human plasma assessed as half life at 1 uM incubated for 120 min by LC-MS/MS analysis; format: ADME, cell-free; outline: as §1
[8] = biological target: T1, ATP-dependent translocase ABCB1; assay: Inhibition of MDR1 (unknown origin) expressed in MDCK-MDR1 cells assessed as decrease in ATP consumption incubated for 2 hrs by ATPlite luminescence assay; format: cell-based; details: mdck-mdr1, 2 h
[9] = biological target: P-gp (ABCB1) (Homo sapiens, UniProt P08183); assay: Inhibition of P-gp (unknown origin) in […] MDCK-MDR1 cells assessed as increase in doxorubicin-induced cytotoxicity at 500 nM […] by MTT assay relative to control; format: cell-based; details: probe doxorubicin
[10] = tested on: MDCK; assay: Cytotoxicity against dog MDCK cells assessed as reduction in cell viability incubated for 24 hrs by MTT assay; format: cell-based; details: Canis lupus familiaris
Outline: (§2)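 MDCK parental, MDCK-MDR1 and MDCK-MRP1 cells grown in DMEM high glucose with 10% FBS, 2 mM glutamine, penicillin/streptomycin at 37 °C, 5% CO2. Compound exposure 24 h; viability by MTT. EC50 taken per line; selectivity ratio computed as EC50 parental/EC50 MDR.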

[11] = tested on: MDCK; assay: Induction of ROS-mediated cell death in dog MDCK cells expressing MRP1 at 500 nM incubated for 24 hrs by DCFDA-AM staining based ATPlite luminescence assay; format: functional; details: Canis lupus familiaris
Outline: (§3)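 Viability by ATPlite luminescence; untreated cell RLU set as 100%, results as % viable cells vs untreated. Quadruplicates, n = 3, means ± SD.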

[12] = tested on: MDCK; assay: Induction of ROS-mediated cell death in dog MDCK cells expressing MRP1 at 500 nM in presence of NAC incubated for 24 hrs by DCFDA-AM staining based ATPlite luminescence assay; format: functional; details: Canis lupus familiaris; outline: as §3
[13] = tested on: MDCK; assay: Cytotoxicity against dog MDCK cells expressing MRP1 assessed as reduction in cell viability incubated for 24 hrs by MTT assay; format: functional, cell-based; details: Canis lupus familiaris; outline: as §2
[14] = tested on: MDCK; assay: Induction of ROS generation in dog MDCK cells over expressing MRP1 at 500 nM incubated for 24 hrs by DCFDA-AM staining based ATPlite luminescence assay; format: functional, cell-based; details: Canis lupus familiaris
Outline: (§4)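 MDCK-MRP1 or MDCK-MDR1 cells grown 24 h in fresh medium or with 500 nM compound, with or without 10 mM N-acetyl-cysteine. Intracellular ROS measured fluorimetrically with DCFDA-AM probe, expressed as nmol/mg cellular protein; duplicates, n = 3, means ± SD.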

[15] = biological target: T3, BCRP (ABCG2) (Homo sapiens, UniProt Q9UNQ0); assay: Inhibition of BCRP (unknown origin) expressed in MDCK cells assessed as increase in Hoechst 33342 accumulation at upto 100 uM incubated for 30 mins by Hoechst 33342 dye based fluorescence assay; format: cell-based; details: MDCK cells expressing BCRP, probe Hoechst 33342
T3 sequence (Q9UNQ0 whole entry): T2 sequence (Q9UNQ0 whole entry)

[16] = tested on: MDCK-MDR1; assay: Cytotoxicity against dog MDCK-MDR1 cells assessed as reduction in cell viability incubated for 24 hrs by MTT assay; format: functional, cell-based; details: Canis lupus familiaris, MDCK-MDR1, 24 h; outline: as §2
[17] = tested on: MDCK-MDR1; assay: Induction of ROS-mediated cell death in dog MDCK-MDR1 cells at 500 nM incubated for 24 hrs by DCFDA-AM staining based ATPlite luminescence assay; format: functional; details: Canis lupus familiaris; outline: as §3
[18] = tested on: MDCK-MDR1; assay: Induction of ROS-mediated cell death in dog MDCK-MDR1 cells at 500 nM incubated for 24 hrs in presence of NAC by DCFDA-AM staining based ATPlite luminescence assay; format: functional; details: Canis lupus familiaris; outline: as §3
[19] = tested on: MDCK-MDR1; assay: Induction of ROS generation in dog MDCK-MDR1 cells at 500 nM incubated for 24 hrs by DCFDA-AM staining based ATPlite luminescence assay; format: functional, cell-based; details: Canis lupus familiaris; outline: as §4

T1 sequence (P08183 whole entry): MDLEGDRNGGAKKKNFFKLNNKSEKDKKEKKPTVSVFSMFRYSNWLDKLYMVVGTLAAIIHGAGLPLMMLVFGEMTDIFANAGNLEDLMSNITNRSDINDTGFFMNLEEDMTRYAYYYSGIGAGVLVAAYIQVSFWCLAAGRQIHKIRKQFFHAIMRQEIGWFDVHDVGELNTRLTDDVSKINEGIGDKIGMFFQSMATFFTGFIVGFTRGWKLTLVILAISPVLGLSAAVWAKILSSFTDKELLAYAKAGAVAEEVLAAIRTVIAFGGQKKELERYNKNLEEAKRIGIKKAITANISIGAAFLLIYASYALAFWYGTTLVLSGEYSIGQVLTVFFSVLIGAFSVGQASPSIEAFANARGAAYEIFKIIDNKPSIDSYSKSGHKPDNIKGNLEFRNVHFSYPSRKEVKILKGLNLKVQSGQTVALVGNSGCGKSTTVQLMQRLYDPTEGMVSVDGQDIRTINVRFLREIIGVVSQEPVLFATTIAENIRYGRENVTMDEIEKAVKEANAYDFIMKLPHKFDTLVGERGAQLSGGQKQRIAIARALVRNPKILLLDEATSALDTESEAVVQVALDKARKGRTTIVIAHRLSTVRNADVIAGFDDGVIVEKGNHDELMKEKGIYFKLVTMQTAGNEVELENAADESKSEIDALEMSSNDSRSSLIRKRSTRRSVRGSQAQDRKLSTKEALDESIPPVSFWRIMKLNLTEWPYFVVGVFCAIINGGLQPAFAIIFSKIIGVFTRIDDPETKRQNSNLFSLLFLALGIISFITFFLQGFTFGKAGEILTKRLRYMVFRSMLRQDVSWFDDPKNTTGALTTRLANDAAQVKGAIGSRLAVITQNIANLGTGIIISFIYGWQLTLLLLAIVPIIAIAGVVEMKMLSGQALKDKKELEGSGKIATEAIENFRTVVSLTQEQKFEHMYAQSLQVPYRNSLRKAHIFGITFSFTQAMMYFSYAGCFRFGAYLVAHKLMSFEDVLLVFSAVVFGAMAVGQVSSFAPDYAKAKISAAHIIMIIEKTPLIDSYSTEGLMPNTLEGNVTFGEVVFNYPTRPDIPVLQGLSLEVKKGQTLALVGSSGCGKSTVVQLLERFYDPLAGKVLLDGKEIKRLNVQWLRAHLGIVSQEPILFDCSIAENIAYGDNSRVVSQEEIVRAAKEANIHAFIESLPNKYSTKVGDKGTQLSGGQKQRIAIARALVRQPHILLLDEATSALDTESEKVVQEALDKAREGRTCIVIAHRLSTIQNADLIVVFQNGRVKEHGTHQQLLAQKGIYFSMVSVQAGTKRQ
Chain of P-gp (MDR1, ABCB1) (P08183 whole entry): as above
Chain of P-gp (ABCB1) (P08183 whole entry): as above

Compound | EC50 [1] [µM] | IC50 [2] [µM] | Alpha max [3] | EC50 ([4]; read-out: EC50) [µM] | inhibition at 2 h, 10 µM [5] [%] | half-life at 1 µM [6] [h] | half-life at 1 µM [7] [h] | inhibition (INH) [8] | inhibition at 24 h, 0.5 µM [9] [%] | EC50 [10] [µM] | Activity [11] | Activity [12] | EC50 [13] [µM] | Activity [14] | EC50 ([4]; mdck) | inhibition at 0.5 h [15] [%] | EC50 [16] [µM] | Activity [17] | Activity [18] | Activity [19]
COc1cc(/C=C/C(=O)OC[C@@H](C)CN(C)CCCOC(=O)c2cc(OC)c(OC)c(OC)c2)cc(OC)c1OC | 1.38 | 0.09 | 0.75 | 3.7 | 20 | ≥ 4 | 0.483 |  |  |  |  |  |  |  |  |  |  |  |  | 
COc1cc(/C=C/C(=O)OCCCCCN(C)C[C@@H](C)COC(=O)c2cc(OC)c(OC)c(OC)c2)cc(OC)c1OC | 0.31 | 0.35 | 0.72 | 41 |  | ≥ 4 | ≥ 4 | Not Active | 30 | 100 | Active | Active | 11.7 | Active |  |  |  |  |  | 
COc1cc(/C=C/C(=O)OC[C@H](C)CN(C)CCCCCOC(=O)c2cc(OC)c(OC)c(OC)c2)cc(OC)c1OC | 1 | 0.4 | 0.99 |  |  | ≥ 4 | 0.483 | Not Active |  |  |  |  |  |  | Not Active | 0 |  |  |  | 
COc1cc(/C=C/C(=O)OC[C@@H](C)CN(C)CCCOC(=O)c2c3ccccc3cc3ccccc23)cc(OC)c1OC | 0.91 | 0.18 | 0.79 | 2.3 |  | ≥ 4 | ≥ 4 | Not Active |  |  |  |  |  |  |  |  |  |  |  | 
COc1cc(/C=C/C(=O)OC[C@H](C)CN(C)CCCOC(=O)c2cc(OC)c(OC)c(OC)c2)cc(OC)c1OC | 0.71 | 0.14 | 0.99 | 33.5 |  | ≥ 4 | 1.95 | Not Active |  |  |  |  |  |  |  |  |  |  |  | 
COc1cc(/C=C/C(=O)OC[C@H](C)CN(C)CCCCCCCOC(=O)c2c3ccccc3cc3ccccc23)cc(OC)c1OC | 1.4 | 0.97 | 0.65 | 6.4 |  | ≥ 4 | ≥ 4 | Not Active |  |  |  |  |  |  |  |  |  |  |  | 
COc1cc(/C=C/C(=O)OCCCCCN(C)C[C@H](C)COC(=O)c2c3ccccc3cc3ccccc23)cc(OC)c1OC | 0.76 | 0.08 | 0.75 | 4.6 |  | ≥ 4 | ≥ 4 | Not Active |  |  |  |  |  |  |  |  |  |  |  | 
COc1cc(/C=C/C(=O)OCCCCCCCN(C)C[C@@H](C)COC(=O)c2cc(OC)c(OC)c(OC)c2)cc(OC)c1OC | 0.65 | 0.12 | 0.83 | 4.3 |  | ≥ 4 | ≥ 4 | Not Active |  |  |  |  |  |  |  |  |  |  |  | 
COc1cc(/C=C/C(=O)OCCCCCN(C)C[C@@H](C)COC(=O)c2c3ccccc3cc3ccccc23)cc(OC)c1OC | 0.81 | 0.23 | 0.89 | 4.6 |  | ≥ 4 | ≥ 4 | Not Active |  |  |  |  |  |  |  |  |  |  |  | 
COc1cc(/C=C/C(=O)OCCCCCN(C)C[C@H](C)COC(=O)c2cc(OC)c(OC)c(OC)c2)cc(OC)c1OC | 0.11 | 0.24 | 0.75 | 8.1 |  | ≥ 4 | ≥ 4 | Not Active |  |  |  |  |  |  |  |  |  |  |  | 
COc1cc(/C=C/C(=O)OC[C@H](C)CN(C)CCCOC(=O)c2c3ccccc3cc3ccccc23)cc(OC)c1OC | 0.95 | 0.08 | 0.99 | 5.9 |  | ≥ 4 | ≥ 4 | Not Active |  |  |  |  |  |  |  |  |  |  |  | 
COc1cc(/C=C/C(=O)OC[C@@H](C)CN(C)CCCCCOC(=O)c2cc(OC)c(OC)c(OC)c2)cc(OC)c1OC | 1.1 | 0.08 | 0.99 | 4.2 |  | ≥ 4 | 0.3 | Not Active |  |  |  |  |  |  |  |  |  |  |  | 
COc1cc(/C=C/C(=O)OCCCN(C)C[C@H](C)COC(=O)c2cc(OC)c(OC)c(OC)c2)cc(OC)c1OC | 0.55 | 0.54 | 0.89 | 6.4 |  | ≥ 4 | ≥ 4 | Not Active |  | 100 |  |  |  |  |  |  | 40 | Active | Active | Active
COc1cc(/C=C/C(=O)OCCCN(C)C[C@@H](C)COC(=O)c2c3ccccc3cc3ccccc23)cc(OC)c1OC | 0.96 | 0.17 | 0.8 | 6.8 |  | ≥ 4 | ≥ 4 | Not Active |  |  |  |  |  |  |  |  |  |  |  | 
